According to ChEMBL document CHEMBL2034946, “Synthesis and biological evaluation of cyclic sulfamide derivatives as 11β-hydroxysteroid dehydrogenase 1 inhibitors” (ACS Med Chem Lett, 2012):

Legend:
[1] = system: Mus musculus; experiment: Ex-vivo inhibition of 11betaHSD1 in C57BL/6 mouse fat at 20 mg/kg, po after 2 hrs by ELISA; format: functional; settings: C57BL/6, 2 h
In short: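 Normal mice dosed orally (1, 5, 10 or 20 mpk); 11β-HSD1 activity in fat tissue measured ex vivo 2 h post-dose.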

[2] = system: Mus musculus; experiment: Ex-vivo inhibition of 11betaHSD1 in C57BL/6 mouse liver at 20 mg/kg, po after 2 hrs by ELISA; format: functional; settings: C57BL/6, Liver
In short: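 Normal mice given 20 mpk orally; liver tissue taken 2 h after dosing and 11β-HSD1 activity measured ex vivo as % inhibition relative to vehicle.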

[3] = Metabolic stability in rat liver microsomes assessed as compound remaining after 30 mins; format: ADME, Microsome; settings: read-out: Stability
In short: (§1)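 Human and rat liver microsomes incubated with compound for 30 min; stability reported as percent parent compound remaining.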

[4] = biological target: 11-beta-hydroxysteroid dehydrogenase 1 (Homo sapiens, UniProt P28845); experiment: Inhibition of human 11beta-HSD1 expressed in CHO-K1 cells using cortisone as substrate after 3 hrs by HTRF assay; format: cell-based; settings: read-out: IC50
In short: (§2)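 Cells overexpressing human or mouse 11β-HSD1 incubated with cortisone plus compound for 3 h; cortisol measured by HTRF. IC50 fitted from concentration-dependent inhibition curves; means ± SEM of triplicate experiments.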

[5] = biological target: 11-beta-hydroxysteroid dehydrogenase 1 (Mus musculus, UniProt P50172); experiment: Inhibition of mouse 11beta-HSD1 expressed in CHO-K1 cells using cortisone as substrate after 3 hrs by HTRF assay; format: cell-based; in short: as §2
[6] = Metabolic stability in human liver microsomes assessed as compound remaining after 30 mins; format: ADME, Microsome; settings: read-out: Stability; in short: as §1

Sequence of 11-beta-hydroxysteroid dehydrogenase 1 (Mus musculus, UniProt P50172) (P50172 whole entry): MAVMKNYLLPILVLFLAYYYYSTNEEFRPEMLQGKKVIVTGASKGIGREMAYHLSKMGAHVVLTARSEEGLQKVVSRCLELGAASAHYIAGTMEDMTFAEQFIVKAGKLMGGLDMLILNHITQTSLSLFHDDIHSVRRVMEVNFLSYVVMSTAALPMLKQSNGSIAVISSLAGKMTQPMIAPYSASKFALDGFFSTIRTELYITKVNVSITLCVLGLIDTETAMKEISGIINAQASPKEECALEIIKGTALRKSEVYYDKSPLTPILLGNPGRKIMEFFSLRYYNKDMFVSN
Sequence of 11-beta-hydroxysteroid dehydrogenase 1 (Homo sapiens, UniProt P28845) (P28845 whole entry): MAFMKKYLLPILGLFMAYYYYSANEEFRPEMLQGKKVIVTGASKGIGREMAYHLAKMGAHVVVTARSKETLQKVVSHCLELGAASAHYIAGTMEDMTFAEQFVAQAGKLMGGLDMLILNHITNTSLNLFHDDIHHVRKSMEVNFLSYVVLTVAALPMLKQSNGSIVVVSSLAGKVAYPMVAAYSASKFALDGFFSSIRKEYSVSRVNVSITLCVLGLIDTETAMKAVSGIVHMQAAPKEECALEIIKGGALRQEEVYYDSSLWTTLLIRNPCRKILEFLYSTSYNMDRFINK

| Compound | inhibition in vivo at 20 mg/kg [1] | inhibition in vivo at 20 mg/kg [2] | remaining at 0.5 h [3] | IC50 [4] | IC50 [5] | remaining at 0.5 h [6] |
| --- | --- | --- | --- | --- | --- | --- |
| NC(=O)[C@]12CC3CC(C1)[C@@H](NC(=O)CN1CCCN(c4c(Cl)cc(Cl)cc4Cl)S1(=O)=O)C(C3)C2 | 92.1% | 83.7% | 57% | 0.001 µM | 0.004 µM | 61% |
| C=C1CN(CC(=O)N[C@H]2C3CC4CC2C[C@](C(N)=O)(C4)C3)S(=O)(=O)N(c2c(Cl)cc(Cl)cc2Cl)C1 | 82.1% | – | – | 0.014 µM | 0.008 µM | – |
| CC1(C)CN(CC(=O)N[C@H]2C3CC4CC2C[C@](C(N)=O)(C4)C3)S(=O)(=O)N(c2c(Cl)cc(Cl)cc2Cl)C1 | 29.9% | – | – | 0.005 µM | 0.026 µM | – |
| NC(=O)[C@]12CC3CC(C1)[C@@H](NC(=O)CN1CCCN(c4ccc(F)cc4)S1(=O)=O)C(C3)C2 | – | – | – | 351 µM | 15.5 µM | – |
| NC(=O)[C@]12CC3CC(C1)[C@@H](NC(=O)CN1CCCN(c4c(F)cc(F)cc4F)S1(=O)=O)C(C3)C2 | – | – | – | 0.02 µM | 0.157 µM | – |
| O=C(CN1CCCN(CCc2ccccc2)S1(=O)=O)NC1C2CC3CC(C2)CC1C3 (stereo unspecified) | – | – | – | 1.66 µM | – | – |
| NC(=O)[C@]12CC3CC(C1)[C@@H](NC(=O)CN1CCCN(c4ccccc4)S1(=O)=O)C(C3)C2 | – | – | – | 0.017 µM | 0.207 µM | – |
| NC(=O)[C@]12CC3CC(C1)[C@@H](NC(=O)CN1CCCN(c4ccccc4F)S1(=O)=O)C(C3)C2 | – | – | – | 0.014 µM | 0.17 µM | – |
